This is a sample that favours compounds with a hit; in the whole collection about 4.4% have one here.
m5-HT2A agonist – agonists of mouse serotonin 5-HT2A receptor (HTR2A); P35363; 360,000 tested, 0.66% active; CHO-K1 mHTR2A beta-arrestin complementation, luminescence; percent of 30 µM serotonin response; activation, % at 7.6 µM;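 active means activation above a run cutoff, the mean activation of all tested compounds plus 3 SD, cut at about 14% in these data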
Target sequence (P35363 whole entry, looked up): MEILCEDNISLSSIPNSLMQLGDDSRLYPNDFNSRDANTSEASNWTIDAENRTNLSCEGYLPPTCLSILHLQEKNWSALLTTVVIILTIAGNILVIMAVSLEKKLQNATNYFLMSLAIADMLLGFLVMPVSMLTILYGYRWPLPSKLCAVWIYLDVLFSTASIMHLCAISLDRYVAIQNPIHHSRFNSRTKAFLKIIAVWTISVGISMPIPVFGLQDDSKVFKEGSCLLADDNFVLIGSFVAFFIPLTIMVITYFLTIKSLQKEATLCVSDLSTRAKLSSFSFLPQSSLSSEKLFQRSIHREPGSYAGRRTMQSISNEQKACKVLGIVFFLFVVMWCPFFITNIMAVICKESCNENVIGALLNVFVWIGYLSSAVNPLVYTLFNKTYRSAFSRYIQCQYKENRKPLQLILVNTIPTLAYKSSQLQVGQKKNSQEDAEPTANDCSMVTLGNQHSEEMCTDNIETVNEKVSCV
AHR activator – activators of human aryl hydrocarbon receptor. AHR-responsive luciferase reporter cells, luminescence. P35869. 320,000 tested, 2.5% active. activation, % at 5 µM; in the data active means activation above about 47%
bovine MsrA act – bovine methionine sulfoxide reductase A activation | purified bovine MsrA, absorbance read-out | activation, % at 10.6 µM | 360,000 tested, 0.3% active | AID 602163; in the data active means activation above about 7.5%
Tb MetRS inh – Trypanosoma brucei MetRS inhibition. purified T. brucei MetRS, ATP depletion, Kinase-Glo luminescence. inhibition, % at 11.9 µM. 360,000 tested, 0.4% active;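 active means inhibition above a per-plate cutoff of the control wells' mean inhibition plus 3 SD, cut at about 5.5% in these data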
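Material: T. brucei methionyl-tRNA synthetase, purified; reagent: substrates ATP, L-methionine and bulk Escherichia coli tRNA; dosing: 11.9 µM single point; timing: 15 min plus 2 h at 25 °C; detection: luminescence of leftover ATP; evaluation: % inhibition; control set: DMSO-only wells as low control; replicates: singlicate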
MsrA inhibitor – inhibitors of bovine MsrA. purified bovine MsrA, absorbance read-out. inhibition, % at 15.5 µM. 360,000 tested, 0.75% active. AID 651718; in the data active means inhibition above about 4.5%
AI-2 QS modul – Vibrio harveyi AI-2 quorum sensing modulation. Vibrio harveyi JMH597 AI-2 luminescence/OD600 ratio, 9 h; hits give low values; strain lacks LuxN and CqsS sensors; 0 = neutral-control median. AID 2094. activity change, % at 7.5 µM. 300,000 tested, 0.4% active; in the data active means activity change below about -75%, passing the limit was not always enough;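 further: luminescence divided by OD600 gain over 9 h not by final OD600 alone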
MsrA act confirm – confirmation of bovine methionine sulfoxide reductase A activators; shares compounds with bovine MsrA act; purified bovine MsrA, absorbance read-out; activation, % at 10.6 µM; 1,000 tested, 12% active; AID 602270; in the data active means activation above about 4%;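 further: enzyme coupled to thioredoxin and thioredoxin reductase with NADPH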
Each line names hits and unclear results; the compound was inactive in the other large screens (follow-up assays come after a bar, where shown).

N#Cc1ccc2nc(-c3ccc(CN4CCC5(CC4)CNc4ccccc45)cc3)c(-c3ccccc3)nc2c1	none (no result: m5-HT2A agonist, AHR activator, bovine MsrA act, Tb MetRS inh, AI-2 QS modul)
C[C@@H]1ON(C)[C@H]2C[C@H]3c4[nH]c5c(-c6ccccc6F)cccc5c4CCN3C(=O)[C@@H]12	none (no result: m5-HT2A agonist, AHR activator, bovine MsrA act, Tb MetRS inh, AI-2 QS modul)
C1CCCC(NC2=NCCO2)CCC1	bovine MsrA act 9.5 (no result: MsrA inhibitor) | MsrA act confirm inactive
COc1cccc(CNC(=O)c2ccc(NC(=O)CC3SC(N4CCCC4)=NC3=O)cc2)c1 (stereo not drawn)	none (no result: AI-2 QS modul)
CC(=O)c1ccc(NC(=O)C(C)N(C)CC(=O)Nc2cccc(F)c2)cc1 (stereo not drawn)	none
NS(=O)(=O)c1ccc(NC(=O)NC2CC(=O)N(c3ccc4c(c3)OCCO4)C2)cc1 (stereo not drawn)	bovine MsrA act 11 | MsrA act confirm inactive
Cc1ccc(Nc2nc(NCC3CCCO3)nc(N)c2[N+](=O)[O-])cc1 (stereo not drawn)	none
Cc1cc(C)cc(OCC(=O)N(C)CC(=O)Nc2ccc(N3CCOCC3)cc2)c1	none (no result: AHR activator, AI-2 QS modul)
CCC1CCc2sc(C(=O)N(C)CC(=O)Nc3cccc(OC)c3)cc2C1 (stereo not drawn)	bovine MsrA act 11 (no result: AI-2 QS modul) | MsrA act confirm inactive
CSCC[C@H](NC(=O)N1C[C@H]2C[C@@H](C1)c1cccc(=O)n1C2)C(=O)Nc1ccc(NC(C)=O)cc1	none
Nc1ncnc2c1ncn2[C@@H]1O[C@H](CNC(=O)[C@@H]2C[C@H](F)CN2)[C@@H](O)[C@H]1O	none (no result: AHR activator, AI-2 QS modul)
CCOc1ccc(Br)cc1S(=O)(=O)Nc1cccnc1	none
O=C(Nc1nnc([C@H]2C[C@H](O)[C@@H](CO)O2)s1)Nc1cccc(Cl)c1Cl	none (no result: AHR activator, AI-2 QS modul)
CC1CN(C(=O)c2cccc(S(=O)(=O)N3CCN(c4ccccc4)CC3)c2)CC(C)O1 (stereo not drawn)	bovine MsrA act 9.1 (no result: AI-2 QS modul) | MsrA act confirm inactive
COc1ccccc1Nc1n[nH]c(=S)s1	bovine MsrA act 8.9 | MsrA act confirm inactive
CCCCN(C)C(=O)c1cc2cc3ccc(OC)cc3nc2o1	bovine MsrA act 17 | MsrA act confirm inactive
CCOC(=O)C1=CC[C@@H](c2cccc(C)c2)N(S(=O)(=O)c2ccc(C)cc2)[C@H]1C(=O)OCC	bovine MsrA act 9.9 (no result: AI-2 QS modul) | MsrA act confirm inactive
COc1ccc(-c2csc(NC(=O)C3=COCCO3)n2)cc1OC	bovine MsrA act 10.5 (no result: AHR activator, AI-2 QS modul) | MsrA act confirm inactive
COc1ccc(S(=O)(=O)N2CCC(C(=O)N3CCOCC3)CC2)cc1Cl	bovine MsrA act 8.0 | MsrA act confirm inactive
Cc1ccc(N=Nc2cc(C)ccc2O)c(C)c1	bovine MsrA act 10 (no result: AHR activator) | MsrA act confirm inactive
COc1ccc(NC(=O)COC(=O)Cc2coc3cc(OC)ccc23)c(OC)c1	bovine MsrA act 8.0 (no result: AI-2 QS modul) | MsrA act confirm inactive
COc1ccccc1NC(C)=O	none
COc1ccc(CCNC(=O)c2csc3c2CCCC3)cc1OC	none
C[C@@H]1CN(c2ccc(N3CCNC[C@H]3C)cc2C#N)C[C@H](C)O1	none (no result: m5-HT2A agonist, AHR activator, bovine MsrA act, Tb MetRS inh, AI-2 QS modul)
CC1CCCC(NC(=O)COC(=O)c2ccc([N+](=O)[O-])s2)C1C (stereo not drawn)	bovine MsrA act 20.9 (no result: AI-2 QS modul) | MsrA act confirm 5.4
CC1CC(NC(=O)c2cnc3n(c2=O)CCS3)CC(C)(C)C1 (stereo not drawn)	none
CCOc1cc(/C=C/c2ccc3cccc([N+](=O)[O-])c3n2)ccc1O	none
O=C(NCc1ccccc1)[C@H]1CCCN1C(=O)[C@H]1CCCN1C(=O)C1CCCCC1	none (no result: m5-HT2A agonist, AHR activator, bovine MsrA act, Tb MetRS inh, AI-2 QS modul)
CS(=O)(=O)Nc1ccc(C2=NN(C(=O)c3cccc(F)c3)C(c3cccs3)C2)cc1 (stereo not drawn)	none
O=C(ONc1ccc(N=NC(=O)c2ccccc2O)cc1)c1ccccc1	none
Cc1[nH]nc2c1C(c1ccc(O)cc1)C1=C(CC(C)(C)CC1=O)N2 (stereo not drawn)	none
COC1=CC(=O)c2c(ccc3ncnc(N)c23)C1=O	bovine MsrA act 35 (no result: AHR activator, AI-2 QS modul) | MsrA act confirm 30
CO/N=C/c1ccc(N2CCCC2)c([N+](=O)[O-])c1	bovine MsrA act 17.2 | MsrA act confirm 5.8
CC(C=CC(O)=C1C(=O)CNC1=O)=C[C@@H](C)C1OC2(C)OC(C(=O)C3O[C@@]32C)C1C (stereo partly drawn)	none (no result: AHR activator, AI-2 QS modul)
CCOC(=O)C1CSCCS(=O)(=O)N1Cc1ccc(Br)cc1 (stereo not drawn)	none (no result: m5-HT2A agonist, AHR activator, bovine MsrA act, Tb MetRS inh, AI-2 QS modul)
CNC(=S)Nc1sc2c(c1C(=O)OC)CCC2	bovine MsrA act 8.4 | MsrA act confirm inactive
COc1ccc(C(CNC(=O)c2ccc3c(c2)OCCO3)N(C)C)cc1 (stereo not drawn)	none
CN(CCCC1CCCC1)C(=O)c1cc(COc2ccc(F)cc2F)on1	bovine MsrA act 9.1 | MsrA act confirm inactive
CCc1ccccc1NC(=O)CSc1nc(-c2ccccc2)nn1C(=O)c1cccc([N+](=O)[O-])c1	none (no result: m5-HT2A agonist, bovine MsrA act, Tb MetRS inh, MsrA inhibitor)
COc1ccc(OC)c(-n2c(O)cnc2Nc2nc(C)cc(C)n2)c1	none
Fc1ccc(-c2nc3ccc(Br)cn3c2Cc2cccc(Cl)c2)cc1	bovine MsrA act 8.2 (no result: AHR activator, AI-2 QS modul) | MsrA act confirm inactive
CCOc1ccccc1-c1nc(-c2ccncc2)no1	AHR activator 48, bovine MsrA act 8.4 | MsrA act confirm inactive
CCOC(=O)N1CCN(C(=O)C[C@@H]2C[C@@]3(C(=O)OCC)CCC=C3N(Cc3ccco3)C2=O)CC1	none (no result: AHR activator, AI-2 QS modul)
CC(C)n1c(=S)[nH]c2scc(-c3cccs3)c2c1=O	bovine MsrA act 8.0 | MsrA act confirm inactive
CC(C)CCN1CCC(CN2C(=O)C(=O)NC[C@@H]2CC(C)C)CC1	bovine MsrA act 12 (no result: AHR activator, AI-2 QS modul) | MsrA act confirm inactive
NS(=O)(=O)c1ccc(-c2ccc(/C=N/Nc3ccc(C(=O)O)cc3)o2)cc1	none
CCCC(=O)Nc1nn(C)c2nc3c(C)cccc3cc12	none
CCC(C)Sc1nc2ccccc2c(=O)[nH]1 (stereo not drawn)	bovine MsrA act 15 | MsrA act confirm inactive
O=C(Nc1ccc2c(c1)OCCO2)C1c2ccccc2OCC(=O)N1CCc1c[nH]c2ccccc12 (stereo not drawn)	bovine MsrA act 8.0 (no result: AHR activator, AI-2 QS modul) | MsrA act confirm inactive
S=c1nc(-c2ccco2)[nH][nH]1	bovine MsrA act 8.2 | MsrA act confirm inactive
CC(=O)NC1(c2ccc(F)cc2)CCN(C(=O)Nc2ccc(F)cc2F)CC1	bovine MsrA act 8.6 | MsrA act confirm inactive
COc1cc(OC)c(NC(=O)C(Sc2nc(C)cc(C)c2C#N)c2ccccc2)cc1Cl (stereo not drawn)	none (no result: m5-HT2A agonist, AHR activator, bovine MsrA act, Tb MetRS inh, AI-2 QS modul)
Nc1ccccc1SSc1ccccc1N	bovine MsrA act 11 | MsrA act confirm inactive
Cc1cccc(NC(=S)NNC(=O)c2ccc3c(c2)OCO3)c1	none
O=[N+]([O-])c1cccc2c(N3CCCC3)ccnc12	bovine MsrA act 20 | MsrA act confirm 12
CCN1CCN(C(=O)Nc2ccc(Cc3ccc(NC(=O)N4CCN(CC)CC4)cc3)cc2)CC1	bovine MsrA act 8.2 | MsrA act confirm inactive
CC(C)c1ccc(NC(=O)c2ccc3snnc3c2)cc1	none
COCc1cc(=O)[nH]c(=S)[nH]1	bovine MsrA act 9.9 | MsrA act confirm 5.0
Cc1ccc(NC(=O)Nc2c(C)[nH]c(=O)[nH]c2=O)cc1Cl	none
COCCOc1cc(Nc2nnc(C(F)(F)F)s2)c(Cl)cc1Cl	none
COc1ccc(NC(=O)CSCC(=O)N(C)Cc2ccc(Cl)c(Cl)c2)cc1	bovine MsrA act 10.7 (no result: AI-2 QS modul) | MsrA act confirm inactive
CC1(C)CC2(OC2c2ccccc2)C(=O)c2ccccc21 (stereo not drawn)	none (no result: AHR activator, AI-2 QS modul)
COCCN1C(=O)c2cc(C(=O)Nc3ccc(OC)c(OC)c3)ccc2C1Nc1ccc(OC)c(OC)c1 (stereo not drawn)	bovine MsrA act 12.1 | MsrA act confirm inactive

Screening results: PubChem BioAssay, several laboratories
